Reference: ChEMBL document CHEMBL1149618, “Selection, synthesis, and structure-activity relationship of tetrahydropyrido[4,3-d]pyrimidine-2,4-diones as human GnRH receptor antagonists” (Bioorg Med Chem, 2007)
Active and inactive are the calls of the source. The rule behind the calls is not given here.

Biological target: T1, Gonadotropin-releasing hormone receptor (Homo sapiens) (UniProt P30968)
T1 sequence (whole entry): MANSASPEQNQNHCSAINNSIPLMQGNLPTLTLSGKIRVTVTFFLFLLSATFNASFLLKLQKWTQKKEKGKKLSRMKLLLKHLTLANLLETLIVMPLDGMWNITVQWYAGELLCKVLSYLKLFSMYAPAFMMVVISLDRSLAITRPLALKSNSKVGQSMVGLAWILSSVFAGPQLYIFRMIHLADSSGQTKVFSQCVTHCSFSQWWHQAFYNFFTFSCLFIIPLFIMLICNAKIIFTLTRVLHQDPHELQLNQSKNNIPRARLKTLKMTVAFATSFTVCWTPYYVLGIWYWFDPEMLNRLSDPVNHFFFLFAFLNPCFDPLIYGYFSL
Assay: (§1) Displacement of [125I]His5,D-Tyr6]GnRH from human cloned GnRH receptor transfected in COS7 cells
Format: cell-based
Conditions: COS-7
Method in brief: (§2)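 Competition binding against the radiolabelled GnRH agonist at the cloned human GnRH receptor, following a previously published method. Only compounds above 85% UV purity at 220 and 254 nm by LC–MS were assayed. Each compound was tested at least twice.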

Row | Compound | Activity
1 | COc1ccccc1CN1CCc2c(c(=O)n(CCN(C)CCc3ccccn3)c(=O)n2Cc2c(F)cccc2F)C1 | inactive

Biological target: T2, Gonadotropin-releasing hormone receptor (Homo sapiens, UniProt P30968)
T2 sequence (P30968 whole entry): T1 sequence (whole entry)
Assay: as §1
Format: cell-based, COS-7
Conditions: not given
Method in brief: as §2

Row | Compound | Ki
2 | Cc1c(CN2CCc3c(c(=O)n(CCN(C)CCc4ccccn4)c(=O)n3Cc3c(F)cccc3C(F)(F)F)C2)sc2ccccc12 | 0.01 µM
3 | Cc1ccc(CN2CCc3c(c(=O)n(CC4CCCCN4C)c(=O)n3Cc3c(F)cccc3F)C2)c(C)c1 (centres undefined) | 1.71 µM
4 | CCSc1ccc(CN2CCc3c(c(=O)n(CCN(C)CCc4ccccn4)c(=O)n3Cc3c(F)cccc3F)C2)cc1 | 0.015 µM
5 | Cc1c(CN2CCc3c(c(=O)n(CCN(C)CCc4ccccn4)c(=O)n3Cc3ccccc3F)C2)sc2ccccc12 | 0.08 µM
6 | CN(CCc1ccccn1)CCn1c(=O)c2c(n(Cc3c(F)cccc3F)c1=O)CCN(Cc1cccc(Cl)c1)C2 | 0.85 µM
7 | CCc1ccc(CN2CCc3c(c(=O)n(CCN(C)CCc4ccccn4)c(=O)n3Cc3c(F)cccc3F)C2)cc1 | 0.02 µM
8 | Cc1ccc(CN2CCc3c(c(=O)n(CC4CCCCN4CC(C)C)c(=O)n3Cc3c(F)cccc3F)C2)c(C)c1 (centres undefined) | 2.59 µM
9 | COc1cccc(-n2c(=O)c3c(n(Cc4c(F)cccc4F)c2=O)CN(Cc2ccccc2OC)CC3)c1 | 0.98 µM
10 | Cc1c(CN2CCc3c(c(=O)n(CCN(C)CCc4ccccn4)c(=O)n3Cc3c(F)cccc3F)C2)sc2ccccc12 | 0.015 µM
11 | Cc1c(CN2CCc3c(c(=O)n(CCN(C)CCc4ccccn4)c(=O)n3CC3CCCCC3)C2)sc2ccccc12 | 0.38 µM
12 | CN(CCc1ccccn1)CCn1c(=O)c2c(n(Cc3c(F)cccc3F)c1=O)CCN(Cc1ccccc1)C2 | 0.99 µM
13 | CN(CCc1ccccn1)CCn1c(=O)c2c(n(Cc3c(F)cccc3F)c1=O)CCN(Cc1ccc(-n3ccnc3)cc1)C2 | > 10 µM
14 | O=c1c2c(n(Cc3c(F)cccc3F)c(=O)n1C[C@H]1CCCN1)CCN(Cc1ccc(Cl)cc1)C2 | > 10 µM
15 | Cc1cc(Cl)ccc1CN1CCc2c(c(=O)n(CCN(C)CCc3ccccn3)c(=O)n2Cc2c(F)cccc2F)C1 | 0.005 µM
16 | CN(CCc1ccccn1)CCn1c(=O)c2c(n(Cc3c(F)cccc3F)c1=O)CCN(Cc1ccc(C(C)(C)C)cc1)C2 | 0.3 µM
17 | Cc1ccc(CN2CCc3c(c(=O)n(CC4CCCN(Cc5ccccc5)C4)c(=O)n3Cc3c(F)cccc3F)C2)c(C)c1 (centres undefined) | 0.16 µM
18 | O=c1c2c(n(Cc3c(F)cccc3F)c(=O)n1C[C@H]1CCCN1Cc1ccccn1)CCN(Cc1ccc(Cl)cc1)C2 | 0.02 µM
19 | CN(CCc1ccccn1)CCn1c(=O)c2c(n(Cc3c(F)cccc3F)c1=O)CCN(Cc1ccc(Cl)cc1)C2 | 0.017 µM
20 | Cc1ccc(CN2CCc3c(c(=O)n(CC4CCCCN4Cc4ccccn4)c(=O)n3Cc3c(F)cccc3F)C2)c(C)c1 (centres undefined) | 0.025 µM
21 | CN(C)[C@@H](Cn1c(=O)c2c(n(Cc3c(F)cccc3F)c1=O)CCN(Cc1ccc(Cl)cc1)C2)c1ccccc1 | 0.07 µM

Row | Compound | Ki
22 | Cc1ccc(CN2CCc3c(c(=O)n(CCN(C)CCc4ccccn4)c(=O)n3Cc3c(F)cccc3F)C2)c(C)c1 | 0.005 µM
23 | CN(CCc1ccccn1)CCn1c(=O)c2c(n(Cc3c(F)cccc3F)c1=O)CCN(Cc1ccncc1)C2 | > 10 µM
24 | O=c1c2c(n(Cc3c(F)cccc3F)c(=O)n1C[C@H]1CCCN1CCc1ccccn1)CCN(Cc1ccc(Cl)cc1)C2 | 0.01 µM
25 | COc1cccc(-n2c(=O)c3c(n(Cc4c(F)cccc4F)c2=O)CN(CCc2c[nH]c4ccccc24)CC3)c1 | 2.2 µM
26 | Cc1c(CN2CCc3[nH]c(=O)n(CCN(C)CCc4ccccn4)c(=O)c3C2)sc2ccccc12 | > 10 µM
27 | Cc1ccc(CN2CCc3c(c(=O)n(CC4CCCN(C5CCCC5)C4)c(=O)n3Cc3c(F)cccc3F)C2)c(C)c1 (centres undefined) | 2.58 µM
28 | O=c1c2c(n(Cc3c(F)cccc3F)c(=O)n1C[C@H]1CCCN1C1CCCC1)CCN(Cc1ccc(Cl)cc1)C2 | 1.37 µM
29 | CN(CCc1ccccn1)CCn1c(=O)c2c(n(Cc3c(F)cccc3F)c1=O)CCN(Cc1ccc(S(C)(=O)=O)cc1)C2 | 0.805 µM
30 | Cc1ccc(CN2CCc3c(c(=O)n(CC4CCCN(CC(C)C)C4)c(=O)n3Cc3c(F)cccc3F)C2)c(C)c1 (centres undefined) | > 10 µM
31 | Cc1ccc(CN2CCc3c(c(=O)n(CCN(C)CC(C)C)c(=O)n3Cc3c(F)cccc3F)C2)c(C)c1 | 1.8 µM
32 | CN[C@@H](Cn1c(=O)c2c(n(Cc3c(F)cccc3F)c1=O)CCN(Cc1ccc(Cl)cc1)C2)c1ccccc1 | 0.045 µM
33 | CN(CCc1ccccn1)CCn1c(=O)c2c(n(Cc3c(F)cccc3F)c1=O)CCN(Cc1nc3ccccc3n1C)C2 | > 10 µM
34 | Cc1ccc(CN2CCc3c(c(=O)n(CC4CCCCN4)c(=O)n3Cc3c(F)cccc3F)C2)c(C)c1 (centres undefined) | > 10 µM
35 | O=c1c2c(n(Cc3c(F)cccc3F)c(=O)n1C[C@H]1CCCCN1CCc1ccccn1)CCN(Cc1ccc(Cl)cc1)C2 | 0.03 µM
36 | COc1cccc(-n2c(=O)c3c(n(Cc4c(F)cccc4F)c2=O)CN(Cc2ccccc2)CC3)c1 | 1.29 µM
37 | COc1ccc(CN2CCc3c(c(=O)n(CCN(C)CCc4ccccn4)c(=O)n3Cc3c(F)cccc3F)C2)cc1 | 0.1 µM
38 | CN(CCc1ccccn1)CCn1c(=O)c2c(n(Cc3c(F)cccc3F)c1=O)CCN(Cc1ccc(Cl)c(Cl)c1)C2 | 0.255 µM
39 | CN(CCc1ccccn1)CCn1c(=O)c2c(n(Cc3c(F)cccc3F)c1=O)CCN(Cc1ccc(C(F)(F)F)cc1)C2 | 0.03 µM
40 | COc1cccc(-n2c(=O)c3c(n(Cc4c(F)cccc4F)c2=O)CN(Cc2ccncc2)CC3)c1 | 1.58 µM
41 | Cc1ccc(CN2CCc3c(c(=O)n(CC4CCCN(CCc5ccccn5)C4)c(=O)n3Cc3c(F)cccc3F)C2)c(C)c1 (centres undefined) | 0.6 µM

Row | Compound | Ki
42 | Cc1c(CN2CCc3c(c(=O)n(CCN(C)CCc4ccccn4)c(=O)n3Cc3ccccc3)C2)sc2ccccc12 | 0.305 µM
43 | Cc1ccc(CN2CCc3c(c(=O)n(CCN(C)CCc4ccccn4)c(=O)n3Cc3c(F)cccc3F)C2)cc1 | 0.035 µM
44 | Cc1ccc(CN2CCc3c(c(=O)n(CCN(C)Cc4ccccn4)c(=O)n3Cc3c(F)cccc3F)C2)c(C)c1 | 0.18 µM
45 | Cc1ccc(CN2CCc3c(c(=O)n(CC4CCCNC4)c(=O)n3Cc3c(F)cccc3F)C2)c(C)c1 (centres undefined) | 2.45 µM
46 | COc1cccc(-n2c(=O)c3c(n(Cc4c(F)cccc4F)c2=O)CNCC3)c1 | 0.97 µM
47 | Cc1ccccc1CN1CCc2c(c(=O)n(CCN(C)CCc3ccccn3)c(=O)n2Cc2c(F)cccc2F)C1 | 0.085 µM
48 | COc1cccc(-n2c(=O)c3c(n(Cc4c(F)cccc4F)c2=O)CN(Cc2ccc(C)cc2)CC3)c1 | > 10 µM
49 | COc1cccc(-n2c(=O)c3c(n(Cc4c(F)cccc4F)c2=O)CN(Cc2ccc(-n4ccnc4)cc2)CC3)c1 | 0.54 µM
50 | Cc1ccc(CN2CCc3c(c(=O)n(CC4CCCN(C)C4)c(=O)n3Cc3c(F)cccc3F)C2)c(C)c1 (centres undefined) | > 10 µM
51 | Cc1c(CN2CCc3c(c(=O)n(CCN(C)CCc4ccccn4)c(=O)n3C)C2)sc2ccccc12 | > 10 µM
52 | O=c1c2c(n(Cc3c(F)cccc3F)c(=O)n1C[C@@H]1CCCCN1CCc1ccccn1)CCN(Cc1ccc(Cl)cc1)C2 | 2.41 µM
53 | Cc1ccc(CN2CCc3c(c(=O)n(CC4CCCCN4Cc4ccccc4)c(=O)n3Cc3c(F)cccc3F)C2)c(C)c1 (centres undefined) | 0.945 µM
54 | CN(CCc1ccccn1)CCn1c(=O)c2c(n(Cc3c(F)cccc3F)c1=O)CCN(CCc1c[nH]c3ccccc13)C2 | 0.515 µM
55 | Cc1ccc(CN2CCc3c(c(=O)n(CC4CCCCN4C4CCCC4)c(=O)n3Cc3c(F)cccc3F)C2)c(C)c1 (centres undefined) | 0.52 µM
56 | Cc1ccc(CN2CCc3c(c(=O)n(CC4CCCN(Cc5ccccn5)C4)c(=O)n3Cc3c(F)cccc3F)C2)c(C)c1 (centres undefined) | 0.49 µM
57 | CCc1ccc(CN2CCc3c(c(=O)n(CCN(C)C)c(=O)n3Cc3c(F)cccc3F)C2)cc1 | 1.4 µM
58 | CSc1ccc(CN2CCc3c(c(=O)n(CCN(C)CCc4ccccn4)c(=O)n3Cc3c(F)cccc3F)C2)cc1 | 0.01 µM
59 | CN(CCc1ccccn1)CCn1c(=O)c2c(n(Cc3c(F)cccc3F)c1=O)CCNC2 | > 10 µM
